Experimental findings from ChEMBL document CHEMBL2010670, “Discovery of a clinical stage multi-kinase inhibitor sodium (E)-2-{2-methoxy-5-[(2',4',6'-trimethoxystyrylsulfonyl)methyl]phenylamino}acetate (ON 01910.Na): synthesis, structure-activity relationship, and biological activity” (J Med Chem, 2011) are described below.

What all share (format): functional, cell-based
The subject of assay [1] is K562. As to the kind of experiment: Cytotoxicity against human K562 cells after 96 hrs by trypan blue exclusion assay. Particulars: Homo sapiens, K562, 96 h. The method, boiled down:
(§1)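 Cells grown in DMEM or RPMI with 10% FBS and penicillin-streptomycin, seeded at 1.0 × 10⁵ cells/mL/well in 6-well dishes. Compound added at a range of concentrations 24 h after seeding. Viable cells counted by trypan blue exclusion from duplicate wells after 96 h of exposure; dose-response end point.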

Assay [2] deals with DU-145. As to the kind of experiment: Cytotoxicity against human DU145 cells after 96 hrs by trypan blue exclusion assay. Particulars: Homo sapiens, DU-145, 96 h. The method, boiled down:
as §1

Assay [3] can be described thus: Cytotoxicity against multidrug-resistant human MES-SA/Dx5 cells assessed as cell viability after 96 hrs by trypan blue exclusion. The note with it: MES-SA/Dx5, 96 h. The method, boiled down: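 Cells grown in DMEM or RPMI with 10% FBS and 1 unit/mL penicillin-streptomycin, seeded at 1.0 × 10⁵ cells/mL/well in 6-well dishes; compound added 24 h later at various concentrations. After 96 h of treatment, viable cells counted by trypan blue exclusion in duplicate wells; dose-response end point.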

Assay [4] in a line: Cytotoxicity against human MES-SA cells assessed as cell viability after 96 hrs by trypan blue exclusion. In a few lines: as §1

As for `COc1ccc(CS(=O)(=O)/C=C/c2cc(OC)c(OC)c(OC)c2)cc1NCC(=O)O`, the values for the IC50 in assay [1] and in assay [2] were 3 µM and 5 µM, respectively.
The corresponding values for `COc1cc(OC)c(/C=C/S(=O)(=O)Cc2ccc(OC)c(NC(C(=O)O)c3ccc(Cl)cc3)c2)c(OC)c1` (centres undefined) are 0.25 µM and 0.4 µM.
For `COC(=O)C(Nc1cc(CS(=O)(=O)/C=C/c2c(OC)cc(OC)cc2OC)ccc1OC)c1ccc(F)cc1` (centres undefined), the IC50 in assay [1] was 0.8 µM; in assay [2], 0.3 µM.
As to `COc1ccc(CS(=O)(=O)/C=C/c2c(OC)cc(OCCCC(=O)O)cc2OC)cc1N`, the IC50 in assay [1] is 20 µM; in assay [2], 25 µM.
As for `COc1ccc(CS(=O)(=O)/C=C/c2ccccc2OC)cc1N`, the IC50 in assay [1] and in assay [2] was 7.5 µM throughout.
For `COc1ccc(CS(=O)(=O)/C=C/c2c(OC)cccc2OC)cc1N`, the IC50 in assay [1] and in assay [2] was 0.05 µM in each case.
Consider `COc1cc(OC)c(/C=C/S(=O)(=O)Cc2ccc(F)c(N)c2)c(OC)c1`, for which the IC50 in assay [1] and in assay [2] was 2.5 µM each time.
Consider `COc1cc(OC)c(/C=C/S(=O)(=O)Cc2ccc(Cl)c(N)c2)c(OC)c1`, for which the IC50 in assay [1] and in assay [2] was 0.01 µM in each case.
Turning to `COc1cc(OC)c(/C=C/S(=O)(=O)Cc2ccc(Br)c([N+](=O)[O-])c2)c(OC)c1`, the IC50 in assay [1] and in assay [2] was 25 µM in each case.
Turning to `COC(=O)[C@H](C)Nc1cc(CS(=O)(=O)/C=C/c2c(OC)cc(OC)cc2OC)ccc1OC`, the values for the IC50 in assay [1] and in assay [2] were 0.2 µM and 0.75 µM, respectively.
Turning to `COc1cc(OC)c(/C=C/SCc2ccc(OC)c([N+](=O)[O-])c2)c(OC)c1`, the IC50 in assay [1] and in assay [2] was 5 µM in each case.
Consider `COC(=O)C(Nc1cc(CS(=O)(=O)/C=C/c2c(OC)cc(OC)cc2OC)ccc1OC)c1ccc(Br)cc1` (centres undefined), for which the figures for the IC50 in assay [1] and in assay [2] were 0.2 µM and 0.3 µM, respectively.
In the same order, the values of `COc1ccc(OC)c(/C=C/S(=O)(=O)Cc2ccc(OC)c(N)c2)c1` are 0.75 µM and 0.75 µM.
The corresponding values for `COc1cc(OC)c(/C=C/[S+]([O-])Cc2ccc(OC)c([N+](=O)[O-])c2)c(OC)c1` (centres undefined) are 15 µM and 15 µM.
In the same order, the values of `COc1cc(OC)c(/C=C/S(=O)(=O)Cc2ccc(OC)cc2[N+](=O)[O-])c(OC)c1` are 20 µM and 20 µM.
As for `COc1cc(OC)c(/C=C/S(=O)(=O)Cc2ccc(OC)c([N+](=O)[O-])c2)c(OC)c1`, the IC50 in assay [1] and in assay [2] was 2.5 µM each time.
`COc1cc(OC)c(/C=C/S(=O)(=O)Cc2cc(N)ccc2OC)c(OC)c1`: the IC50 in assay [1] and in assay [2] was 7.5 µM each time.
Take `COc1ccc(/C=C/S(=O)(=O)Cc2ccc(OC)c(N)c2)c(OC)c1`: the IC50 in assay [1] and in assay [2] was 0.5 µM each time.
As to `COc1cc(OC)c(/C=C/S(=O)(=O)Cc2ccc(OC)c(NC(F)(F)C(=O)O)c2)c(OC)c1`, the concentration for half-maximal inhibition (IC50) in assay [1] and in assay [2] was 0.15 µM in each case.
On to `COc1ccc(N)cc1CS(=O)(=O)/C=C/c1c(OC)cccc1OC`, for which the IC50 in assay [1] and in assay [2] was 25 µM throughout.
Consider `COc1ccccc1/C=C/S(=O)(=O)Cc1ccc(OC)c([N+](=O)[O-])c1`, for which the IC50 in assay [1] and in assay [2] was 20 µM in each case.
On to `COc1cc(OC)c(/C=C/S(=O)(=O)Cc2ccc(Br)c(N)c2)c(OC)c1`, for which the IC50 in assay [1] and in assay [2] was 0.75 µM in each case.
As for `COc1ccc(CS(=O)(=O)/C=C/c2cc(OC)c(OC)c(OC)c2)cc1N`, the IC50 is 0.25 µM in assay [1] and 3 µM in assay [2].
The corresponding values for `COc1cc(OC)c(/C=C/S(=O)(=O)Cc2ccc(OC)c(NC(C(=O)O)c3ccc(F)cc3)c2)c(OC)c1` (centres undefined) are 0.08 µM and 0.15 µM.
With `COc1cc(OC)c(/C=C/S(=O)(=O)Cc2ccc(OC)c(NC(C(=O)O)c3ccccc3)c2)c(OC)c1` (centres undefined), the IC50 in assay [1] came to 0.015 µM; in assay [2] it was 0.02 µM.
On to `COc1ccc(CS(=O)(=O)/C=C/c2cc(F)c(F)cc2F)cc1N`, for which the figures for the concentration for half-maximal inhibition (IC50) in assay [1] and in assay [2] were 15 µM and 5 µM, respectively.
With `COc1ccc(CS(=O)(=O)/C=C/c2c(OC)cc(OC)cc2OC)c(N)c1`, the IC50 in assay [1] and in assay [2] was 0.025 µM in each case.
As to `COc1ccc(CS(=O)(=O)/C=C/c2cc(OC)c(OC)cc2OC)cc1N`, the IC50 in assay [1] and in assay [2] was 0.25 µM throughout.
For `COc1ccc(C(Nc2cc(CS(=O)(=O)/C=C/c3c(OC)cc(OC)cc3OC)ccc2OC)C(=O)O)cc1` (centres undefined), the IC50 is 0.015 µM in assay [1] and 0.1 µM in assay [2].
Turning to `COc1cc(OC)c(/C=C/S(=O)(=O)Cc2ccc(F)c([N+](=O)[O-])c2)c(OC)c1`, the IC50 in assay [1] and in assay [2] was 25 µM each time.
On to `COC(=O)C(F)(F)Nc1cc(CS(=O)(=O)/C=C/c2c(OC)cc(OC)cc2OC)ccc1OC`, for which the IC50 in assay [1] and in assay [2] was 0.25 µM each time.
On to `COc1ccc(CS(=O)(=O)/C=C/c2c(OC)cc(O)cc2OC)cc1[N+](=O)[O-]`, for which the half-maximal inhibitory concentration (IC50) in assay [1] and in assay [2] was 5 µM throughout.
On to `COC(=O)C(C)(C)Nc1cc(CS(=O)(=O)/C=C/c2c(OC)cc(OC)cc2OC)ccc1OC`, for which the IC50 is 0.8 µM in assay [1] and 2.5 µM in assay [2].
Take `COC(=O)C(Nc1cc(CS(=O)(=O)/C=C/c2c(OC)cc(OC)cc2OC)ccc1OC)c1ccccc1` (centres undefined): the IC50 in assay [1] is 0.03 µM; in assay [2] it was 0.075 µM.
The corresponding values for `COc1ccc(CS(=O)(=O)/C=C/c2c(OC)cccc2OC)c([N+](=O)[O-])c1` are 50 µM and 50 µM.
The corresponding values for `COc1ccc(CS(=O)(=O)/C=C/c2c(OC)cc(O)cc2OC)cc1N` are 0.3 µM and 0.2 µM.
Consider `COc1cc(OC)c(/C=C/[S+]([O-])Cc2ccc(OC)c(N)c2)c(OC)c1` (centres undefined), for which the IC50 was 0.02 µM in assay [1] and 0.04 µM in assay [2].
For the compound `COc1cc(OC)c(/C=C/S(=O)(=O)Cc2ccc(OC)c(NCC(=O)O)c2)c(OC)c1` [RIGOSERTIB], the IC50 in assay [1] came to 0.0075 µM; in assay [2], 0.075 µM.
The corresponding values for `COc1cc(OC)c(/C=C/S(=O)(=O)Cc2ccc(Cl)cc2N)c(OC)c1` are 2.5 µM and 2.5 µM.
For the compound `COc1ccc(/C=C/S(=O)(=O)Cc2ccc(OC)c([N+](=O)[O-])c2)cc1`, the IC50 in assay [1] and in assay [2] was 25 µM throughout.
On to `COc1cc(OC)c(/C=C/S(=O)(=O)Cc2ccc(OC)c(NCCC(=O)O)c2)c(OC)c1`, for which the IC50 in assay [1] and in assay [2] was 5 µM each time.
With `COC(=O)CNc1cc(CS(=O)(=O)/C=C/c2cc(OC)c(OC)c(OC)c2)ccc1OC`, the IC50 in assay [1] was 30 µM; in assay [2] it was 75 µM.
For the compound `COC(=O)C(Nc1cc(CS(=O)(=O)/C=C/c2c(OC)cc(OC)cc2OC)ccc1OC)c1ccc(OC)cc1` (centres undefined), the figures for the IC50 in assay [1] and in assay [2] were 0.15 µM and 0.25 µM, respectively.
The corresponding values for `COc1cc(OC)c(/C=C/S(=O)(=O)Cc2ccc(OC)c(NC(C)(C)C(=O)O)c2)c(OC)c1` are 0.0075 µM and 0.15 µM.
As for `COC(=O)CCNc1cc(CS(=O)(=O)/C=C/c2c(OC)cc(OC)cc2OC)ccc1OC`, the IC50 in assay [1] was found to be 1 µM; in assay [2], 1.5 µM.
With `CC(=O)O[C@H]1C(=O)[C@@]2(C)[C@H]([C@H](OC(=O)c3ccccc3)[C@]3(O)C[C@H](OC(=O)[C@H](O)[C@@H](NC(=O)c4ccccc4)c4ccccc4)C(C)=C1C3(C)C)[C@]1(OC(C)=O)CO[C@@H]1C[C@@H]2O` [PACLITAXEL], the half-maximal inhibitory concentration (IC50) in assay [3] came to 0.75 µM; in assay [4] it was 0.004 µM.
`COC(=O)C(Nc1cc(CS(=O)(=O)/C=C/c2c(OC)cc(OC)cc2OC)ccc1OC)c1ccc(Cl)cc1` (centres undefined): the IC50 in assay [1] is 0.2 µM; in assay [2], 0.4 µM.
For the compound `COc1cc(OC)c(/C=C/SCc2ccc(OC)c(N)c2)c(OC)c1`, the IC50 in assay [1] is 0.03 µM; in assay [2], 0.05 µM.
`COc1cc(OC)c(/C=C/S(=O)(=O)Cc2ccc(OC)c(N[C@@H](C)C(=O)O)c2)c(OC)c1`: the figures for the IC50 in assay [1] and in assay [2] were 0.015 µM and 0.025 µM, respectively.
As to `COC(=O)CNc1cc(CS(=O)(=O)/C=C/c2c(OC)cc(OC)cc2OC)ccc1OC`, the IC50 in assay [1] and in assay [2] was 0.1 µM each time.
With `COC(=O)C(Nc1cc(CS(=O)(=O)/C=C/c2c(OC)cc(OC)cc2OC)ccc1OC)C(F)(F)F` (centres undefined), the IC50 in assay [1] and in assay [2] was 0.25 µM in each case.
As to `COc1ccc(CS(=O)(=O)/C=C/c2c(OC)cccc2OC)c(N)c1`, the IC50 in assay [1] and in assay [2] was 0.75 µM in each case.
`COc1ccc(CS(=O)(=O)/C=C/c2c(F)cc(F)cc2F)cc1N`: the IC50 in assay [1] amounted to 0.8 µM; in assay [2], 2 µM.
On to `COc1ccc(/C=C/S(=O)(=O)Cc2ccc(OC)c(N)c2)cc1`, for which the IC50 in assay [1] and in assay [2] was 2.5 µM each time.
Take `COc1ccc(CS(=O)(=O)/C=C/c2c(OC)cccc2OC)cc1[N+](=O)[O-]`: the half-maximal inhibitory concentration (IC50) in assay [1] and in assay [2] was 20 µM in each case.
As to `COc1cc(OC)c(/C=C/S(=O)(=O)Cc2ccc(OC)c(NC(C(=O)O)c3ccc(Br)cc3)c2)c(OC)c1` (centres undefined), the concentration for half-maximal inhibition (IC50) in assay [1] is 0.2 µM; in assay [2], 0.3 µM.
In the same order, the values of `COc1cc(OC)c(/C=C/S(=O)(=O)Cc2ccc(OC)c(NC(C(=O)O)C(F)(F)F)c2)c(OC)c1` (centres undefined) are 0.075 µM and 0.02 µM.

As usually defined, the IC50 is the concentration at which inhibition is half-maximal.
